Test results from ChEMBL document CHEMBL4627393, “Discovery of Potent, Selective, and State-Dependent NaV1.7 Inhibitors with Robust Oral Efficacy in Pain Models: Structure-Activity Relationship and Optimization of Chroman and Indane Aryl Sulfonamides” (J Med Chem, 2020).

Key:
[1] = Clearance in BALB/c mouse at 1 mg/kg, iv measured upto 24 hrs by LC/MS-MS analysis; assay type: ADME, organism-based; conditions: in vivo
[2] = Clearance in Beagle dog at 1 mg/kg, iv administered as infusion for 15 mins by LC/MS-MS analysis; assay type: ADME, organism-based, Canis lupus familiaris; conditions: in vivo
[3] = Metabolic stability in monkey liver microsomes assessed as metabolic rate at 1 uM preincubated for 5 mins followed by NADPH addition and measured up to 30 mins by LC/MS-MS analysis; assay type: ADME, Macaca mulatta, Microsome; conditions: rhesus monkey, 0.5 h
[4] = Oral bioavailability in BALB/c mouse at 10 mg/kg measured upto 24 hrs by LC/MS-MS analysis; assay type: ADME, organism-based; conditions: in vivo
How it was run: (§1)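 Pharmacokinetics were run with an IV dose of 1 mg/kg and a PO dose of 10 mg/kg. Parameters reported were AUClast, Cmax, CL, T1/2, Vss and %F.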

[5] = Half life in BALB/c mouse at 1 mg/kg, iv measured upto 24 hrs by LC/MS-MS analysis; assay type: ADME, organism-based; conditions: in vivo
[6] = AUClast in Sprague-Dawley rat at 10 mg/kg, po measured upto 24 hrs by LC/MS-MS analysis; assay type: ADME, organism-based; design: time < 24 hr, dose 10 mg/kg, route oral; conditions: in vivo
[7] = Metabolic stability in human liver microsomes assessed as metabolic rate at 1 uM preincubated for 5 mins followed by NADPH addition and measured up to 30 mins by LC/MS-MS analysis; assay type: ADME, Microsome; conditions: 0.5 h
[8] = Volume of distribution at steady state in Beagle dog at 1 mg/kg, iv administered as infusion for 15 mins by LC/MS-MS analysis; assay type: ADME, organism-based, Canis lupus familiaris; conditions: in vivo, read-out: Vdss; how it was run: as §1
[9] = Apparent permeability across basolateral to apical side in human Caco2 cells; assay type: ADME, cell-based; conditions: Caco-2
[10] = AUClast in Sprague-Dawley rat at 1 mg/kg, iv measured upto 24 hrs by LC/MS-MS analysis; assay type: ADME, organism-based; design: dose 1 mg/kg, time < 24 hr, route intravenous; conditions: in vivo
[11] = Cmax in Sprague-Dawley rat at 10 mg/kg, po measured upto 24 hrs by LC/MS-MS analysis; assay type: ADME, organism-based; design: dose 10 mg/kg, route oral; conditions: in vivo
[12] = Drug concentration in brain of formalin-induced C57BL/6 mouse model of nociceptive pain at 30 mg/kg, po administered 30 mins before formalin stimulation and measured after 40 mins
[13] = AUClast in BALB/c mouse at 10 mg/kg, po measured upto 24 hrs by LC/MS-MS analysis; assay type: ADME, organism-based; design: dose 10 mg/kg, time < 24 hr, route oral; conditions: in vivo
[14] = AUClast in BALB/c mouse at 1 mg/kg, iv measured upto 24 hrs by LC/MS-MS analysis; assay type: ADME, organism-based; design: time < 24 hr, dose 1 mg/kg, route intravenous; conditions: in vivo
[15] = Clearance in Sprague-Dawley rat at 1 mg/kg, iv measured upto 24 hrs by LC/MS-MS analysis; assay type: ADME, organism-based; conditions: in vivo
[16] = Metabolic stability in dog liver microsomes assessed as metabolic rate at 1 uM preincubated for 5 mins followed by NADPH addition and measured up to 30 mins by LC/MS-MS analysis; assay type: ADME, Canis lupus familiaris, Microsome; conditions: 0.5 h
[17] = Volume of distribution at steady state in BALB/c mouse at 1 mg/kg, iv measured upto 24 hrs by LC/MS-MS analysis; assay type: ADME, organism-based; conditions: in vivo, read-out: Vdss; how it was run: as §1
[18] = Oral bioavailability in Sprague-Dawley rat at 10 mg/kg measured upto 24 hrs by LC/MS-MS analysis; assay type: ADME, organism-based; conditions: in vivo; how it was run: as §1
[19] = Cmax in BALB/c mouse at 10 mg/kg, po measured upto 24 hrs by LC/MS-MS analysis; assay type: ADME, organism-based; design: dose 10 mg/kg, route oral; conditions: in vivo
[20] = Metabolic stability in mouse liver microsomes assessed as metabolic rate at 1 uM preincubated for 5 mins followed by NADPH addition and measured up to 30 mins by LC/MS-MS analysis; assay type: ADME, Microsome; conditions: 0.5 h
[21] = Metabolic stability in rat liver microsomes assessed as metabolic rate at 1 uM preincubated for 5 mins followed by NADPH addition and measured up to 30 mins by LC/MS-MS analysis; assay type: ADME, Microsome; conditions: 0.5 h
[22] = Cmax in Beagle dog at 1 mg/kg, iv administered as infusion for 15 mins by LC/MS-MS analysis; assay type: ADME, organism-based, Canis lupus familiaris; design: dose 1 mg/kg, route intravenous; conditions: in vivo
[23] = Half life in Beagle dog at 1 mg/kg, iv administered as infusion for 15 mins by LC/MS-MS analysis; assay type: ADME, organism-based, Canis lupus familiaris; conditions: in vivo
[24] = AUClast in Beagle dog at 1 mg/kg, iv administered as infusion for 15 mins by LC/MS-MS analysis; assay type: ADME, organism-based, Canis lupus familiaris; design: dose 1 mg/kg, time 0 - last, route intravenous; conditions: in vivo
[25] = Volume of distribution at steady state in Sprague-Dawley rat at 1 mg/kg, iv measured upto 24 hrs by LC/MS-MS analysis; assay type: ADME, organism-based; conditions: in vivo, read-out: Vdss
[26] = Apparent permeability across apical to basolateral side in human Caco2 cells; assay type: ADME, cell-based; conditions: Caco-2
[27] = Half life in Sprague-Dawley rat at 1 mg/kg, iv measured upto 24 hrs by LC/MS-MS analysis; assay type: ADME, organism-based; conditions: in vivo
[28] = Cmax in BALB/c mouse at 1 mg/kg, iv measured upto 24 hrs by LC/MS-MS analysis; assay type: ADME, organism-based; design: dose 1 mg/kg, route intravenous; conditions: in vivo
[29] = Lipophilicity, log D of the compound; assay type: physicochemical; conditions: octanol/water
[30] = Cmax in Sprague-Dawley rat at 1 mg/kg, iv measured upto 24 hrs by LC/MS-MS analysis; assay type: ADME, organism-based; design: dose 1 mg/kg, route intravenous; conditions: in vivo
[31] = Bioavailability in Beagle dog at 1 mg/kg, iv administered as infusion for 15 mins followed by compound washout and subsequent compound dosing at 5 mg/kg, po measured up to 24 hrs by LC/MS-MS analysis; assay type: ADME, organism-based, Canis lupus familiaris; conditions: in vivo
[32] = Unbound drug concentration in plasma of formalin-induced C57BL/6 mouse model of nociceptive pain at 3 mg/kg, po administered 30 mins before formalin stimulation and measured after 40 mins; assay type: ADME, organism-based; conditions: in vivo
How it was run: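 Mice were dosed orally at 3 mg/kg 30 min before formalin challenge. Nociceptive behaviour was scored at 0–5 min (phase I) and 10–40 min (phase II). Plasma was collected at the end of the study, and the unbound drug concentration was determined.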

[33] = Cmax in Beagle dog at 1 mg/kg, iv administered as infusion for 15 mins followed by compound washout and subsequent compound dosing at 5 mg/kg, po measured up to 24 hrs by LC/MS-MS analysis; assay type: ADME, organism-based, Canis lupus familiaris; conditions: in vivo
[34] = AUClast in Beagle dog at 1 mg/kg, iv administered as infusion for 15 mins followed by compound washout and subsequent compound dosing at 5 mg/kg, po measured up to 24 hrs by LC/MS-MS analysis; assay type: ADME, organism-based, Canis lupus familiaris; conditions: in vivo

| SMILES | Drug metabolism [3] [nmol/min/mg] | bioavailability [4] [%] | half-life [5] [h] | AUC(0-t) at 24 h [6] [µM·h] | Drug metabolism [7] [nmol/min/mg] | Vd [8] [L/kg] | AUC(0-t) at 24 h [10] [µM·h] | Cmax [11] [µM] | AUC(0-t) at 24 h [13] [µM·h] | AUC(0-t) at 24 h [14] [µM·h] | Drug metabolism [16] [nmol/min/mg] | Vd [17] [L/kg] | bioavailability [18] [%] | Cmax [19] [µM] | Drug metabolism [20] [nmol/min/mg] | Drug metabolism [21] [nmol/min/mg] | Cmax [22] [µM] | half-life [23] [h] | AUC(0-t) at 0.25 h [24] [µM·h] | Vd [25] [L/kg] | other results |
| --- | --- | --- | --- | --- | --- | --- | --- | --- | --- | --- | --- | --- | --- | --- | --- | --- | --- | --- | --- | --- | --- |
| O=S(=O)(Nc1ncccn1)c1ccc2c(c1)OCC[C@@H]2c1ccc(C(F)(F)F)cc1N1CCOCC1 | 0.03 | 50 | 4.3 | 19 | 0.02 | 0.5 | 5.9 | 2.1 | 62 | 12 | 0.02 | 0.81 | 31 | 9.6 | 0.16 | 0.02 | 4.9 | 11 | 48 | 1.2 | clearance [1]: 2.5 mL/min/kg; clearance [2]: 0.5 mL/min/kg; Papp B→A [9]: 25.4 ×10⁻⁶ cm/s; brain concentration at 40 min [12]: < 1 µM; clearance [15]: 5.1 mL/min/kg; Papp A→B [26]: 37.6 ×10⁻⁶ cm/s; half-life [27]: 2.8 h; Cmax [28]: 2 µM; logD [29]: 2.7; Cmax [30]: 2.1 µM |
| Cn1nccc1-c1cc(C(F)(F)F)ccc1[C@H]1CCOc2cc(S(=O)(=O)Nc3ncccn3)ccc21 | 0.02 | 89 | 4.2 | 114 | 0 | 0.3 | 11 | 13 | 107 | 12 | 0.01 | 0.9 | 100 | 15 | 0 | 0.01 | 6.9 | 7.8 | 59 | 0.9 | bioavailability [31]: 40%; clearance [1]: 2.7 mL/min/kg; clearance [2]: 0.5 mL/min/kg; Papp B→A [9]: 26.8 ×10⁻⁶ cm/s; Cp(f) [32]: 0.728 µM; Cmax [33]: 10 µM; clearance [15]: 3 mL/min/kg; AUC(0-t) [34]: 117 µM·h; Papp A→B [26]: 28 ×10⁻⁶ cm/s; half-life [27]: 4.2 h; Cmax [28]: 2 µM; logD [29]: 3.7; Cmax [30]: 2.2 µM |
| Cc1ccc(-c2cc(C(F)(F)F)ccc2[C@H]2CCOc3cc(S(=O)(=O)Nc4ncccn4)ccc32)cn1 | 0.02 | 83 | 1.5 | 112 | 0 | 0.4 | 5.5 | 19 | 63 | 7.6 | 0.02 | 0.6 | > 100 | 18 | 0.04 | 0.02 | 6.5 | 2.5 | 19 | 0.8 | bioavailability [31]: 51%; Papp B→A [9]: 36.8 ×10⁻⁶ cm/s; brain concentration at 40 min [12]: < 1 µM; Cmax [33]: 8.5 µM; AUC(0-t) [34]: 50 µM·h; Papp A→B [26]: 39.5 ×10⁻⁶ cm/s; half-life [27]: 1.9 h; Cmax [28]: 3 µM; logD [29]: 2.3; Cmax [30]: 2.6 µM |
| O=S(=O)(Nc1ncccn1)c1ccc2c(c1)OCC[C@@H]2c1ccc(C(F)(F)F)cc1-c1ccc(F)nc1 | 0.01 | > 100 | 3.2 | 111 | 0 | 0.5 | 15 | 6.6 | 171 | 12 | 0.03 | 0.8 | 74 | 17 | 0 | 0 | 5.7 | 24 | 70 | 1.2 | bioavailability [31]: 78%; clearance [1]: 2.6 mL/min/kg; clearance [2]: 0.3 mL/min/kg; Papp [9]: 33.4 ×10⁻⁶ cm/s; Cmax [33]: 14 µM; clearance [15]: 2 mL/min/kg; AUC(0-t) [34]: 218 µM·h; Papp [26]: 41.8 ×10⁻⁶ cm/s; half-life [27]: 9.8 h; Cmax [28]: 2 µM; logD [29]: 2.8; Cmax [30]: 1.7 µM |
